Screens: PubChem BioAssay, The Scripps Research Institute Molecular Screening Center
HTRA1 inhibitor = blocks human HTRA1 serine peptidase | AID 504803 | Q92743 | inhibition, % at 5.96 µM | recombinant HTRA1, FP-rhodamine activity-based probe, fluorescence polarization | 340,000 tested, 0.5% active; in the data active = inhibition above about 36%;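 note: 0% = enzyme with DMSO and 100% = wells lacking enzyme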
Target sequence (Q92743 whole entry, looked up): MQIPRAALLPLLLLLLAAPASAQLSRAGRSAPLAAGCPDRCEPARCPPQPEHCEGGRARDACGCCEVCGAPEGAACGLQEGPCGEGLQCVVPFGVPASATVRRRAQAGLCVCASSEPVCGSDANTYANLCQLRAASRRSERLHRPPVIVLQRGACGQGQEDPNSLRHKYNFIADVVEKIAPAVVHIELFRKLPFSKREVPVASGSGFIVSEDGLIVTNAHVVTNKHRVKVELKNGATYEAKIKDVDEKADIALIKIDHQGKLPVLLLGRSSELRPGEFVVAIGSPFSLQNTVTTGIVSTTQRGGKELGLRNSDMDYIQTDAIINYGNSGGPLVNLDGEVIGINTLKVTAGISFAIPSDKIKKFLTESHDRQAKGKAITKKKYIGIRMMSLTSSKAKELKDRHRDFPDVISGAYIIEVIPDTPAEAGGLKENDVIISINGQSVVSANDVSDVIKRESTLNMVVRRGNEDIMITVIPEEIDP
PRMT1 FP inh = PRMT1 (human) inhibition, primary screen | Q99873 | recombinant PRMT1, activity-based probe fluorescence polarization | inhibition, % at 2.79 µM | 370,000 tested, 1.3% active | AID 652257;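 active = inhibition above about 21% made by adding two undisclosed values, limit read from the data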
mABHD4 FP = inhibitors of mouse ABHD4; 370,000 tested, 0.54% active; inhibition, % at 8.92 µM; purified mABHD4, FP-Rh probe fluorescence polarization; Q8VD66;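 active = inhibition exceeding the mean over every tested compound plus 3 SD, cut at about 30% in these data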;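 note: 0% = plate median of compound wells and 100% = S159A mutant with DMSO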
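Material: mouse ABHD4 enzyme, wild type; Benchmarks: S159A mutant high control, sample median low control; Buffer or medium: HEPES pH 7.0, NaCl, Pluronic buffer; Signal: fluorescence polarization; Read-out: percent inhibition of probe binding, normalized to plate controls; Timing: pre-incubation 45 min, probe exposure 60 min, at 25 °C; Dosing: 8.92 µM, single dose.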
SIAE inh = human SIAE inhibition, primary screen. 370,000 tested, 0.69% active. SIAE FP-Rh probe binding, fluorescence polarization. inhibition, % at 9.66 µM;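 active = inhibition above a cutoff: mean of compounds within the control limits plus 3 SD of those, cut at about 17% in these data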;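 note: 0% = plate median of compound wells and 100% = probe without SIAE protein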
TCR-CD3 inh = blocks the human TCR-CD3 interaction. inhibition, % at 9.4 µM. TAMRA-labeled TCR probe fluorescence, biochemical. 360,000 tested, 0.37% active; in the data active = inhibition above about 19%;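 note: recombinant mutant TCR 2C K166C tagged with TAMRA read by polarization; 0% = receptor in buffer alone and 100% = receptor with positive control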
SIAE confirm = human SIAE inhibition, confirmation. shares compounds with SIAE inh. SIAE FP-Rh activity-based probe, fluorescence polarization. inhibition, % at 9.66 µM. 2,300 tested, 13% active. AID 1117263;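 active = mean inhibition of the replicates above the hit cutoff set in the primary screen, cut at about 17% in these data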;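 note: 0% = SIAE with DMSO and probe and 100% = probe without SIAE; inhibitors lower polarization as more probe stays unbound to SIAE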
Numbers without * were called inactive; nt = no result given. An excerpt weighted towards active compounds, which were near 2.6% of everything screened.

SMILES	HTRA1 inhibitor	PRMT1 FP inh	mABHD4 FP	SIAE inh	TCR-CD3 inh	SIAE confirm
O=C(COC(=O)/C=C/c1cccs1)Nc1nc(-c2cccc(Br)c2)cs1	-5	2	9	30*	-1	16
CCC(CC)C(=O)NCCc1ccc(OC)cc1	-1	0	-4	17*	-1	1
O=C(N/N=C/c1ccc(N2CCOCC2)s1)c1ccc(O)cc1	9	0	5	-1	-2	nt
COc1ccc(C(C)(C)C)cc1NC(=O)CCCn1c(=O)oc2ccccc21	-6	-1	-6	76*	11	1
COC(=O)Cn1c(CCS(=O)(=O)c2ccc(C)c(C)c2)nc2ccccc21	-3	-1	1	-6	4	nt
C[C@H]1CCCC(=O)N[C@@H](c2ccccc2)[C@@H](C)CCCC(=O)N[C@H]1c1ccccc1	nt	2	5	2	nt	nt
CC(C)(C)c1cc(C(=O)C[n+]2ccc(C(=O)NCCCO)cc2)cc(C(C)(C)C)c1O	-4	-4	-12	18*	-2	0
COC(=O)[C@]12C[C@H](CC(=O)N3CCN(C(=O)C4CC4)CC3)C(=O)N(CCc3ccc(OC)c(OC)c3)C1=C[C@H](COCc1ccccc1)O[C@@H]2C	nt	-3	2	2	nt	nt
N=c1n(CCN2CCCCC2)c2ccccc2n1CC(O)c1cccc(Br)c1 (stereo not given)	-2	2	4	33*	0	4
Cn1c(=O)c2c(SCC(=O)Nc3ccccc3F)nc(-c3ccccc3F)nc2n(C)c1=O	9	-4	-2	23*	3	1
COc1cc(/C=N/N=C2/NC(=O)C(c3ccccc3)S2)ccc1O (stereo not given)	6	-1	21	19*	9	9
Fc1ccc(NC(=S)NN=Cc2ccccc2Cl)cc1	-20	2	-2	5	-4	nt
COc1cc(C(=O)NC2CCCCN(Cc3cccc(Cl)c3)C2=O)cc(OC)c1OC (stereo not given)	nt	-2	0	-1	nt	nt
COc1cc(NC2=Nc3cccc4cccc2c34)cc(OC)c1OC	0	-2	0	24*	2	9
O=C(CSc1ccccc1)Nc1ccc(N2CCOCC2)c(F)c1	8	3	1	18*	-5	3
CN(c1ccccc1)S(=O)(=O)c1cccc(NC(=O)CSc2ncn[nH]2)c1	-9	4	-7	18*	-4	0
O=C(CCN1CCOCC1)N1CCCC(Nc2ccc(F)cc2)C1 (stereo not given)	-1	0	4	18*	7	-2
CCCCC(=O)N(Cc1ccc2c(c1)OCO2)Cc1nc2ccccc2c(=O)[nH]1	-2	0	-6	5	5	nt
Cc1ccc(-n2c([S-])c(C(=O)Nc3ccc(OC(F)F)cc3)[n+]3ccc(C(=O)NCCO)cc23)cc1C	-16	3	-5	18*	-3	-7
Nc1[nH]c(C(=O)c2ccccc2)c(-c2ccc(Br)cc2)c1C(=O)NCCCN1CCOCC1	nt	-3	2	9	nt	nt
O=C1CCCC2=C1C(c1ccccc1)NC(=S)N2 (stereo not given)	0	4	-2	10	2	nt
CCOC(=O)CC1=C(C(=O)OCC)C(c2cccnc2)C(C#N)=C(N)O1 (stereo not given)	-2	9	3	17*	-1	-1
CN(C)c1ccc(NC(=S)OC2CCC23CCC(c2ccccc2)CC3)cc1 (stereo not given)	nt	0	0	-2	nt	nt
O=[N+]([O-])c1cc(C(F)(F)F)ccc1NCCc1c[nH]c2ccc(O)cc12	12	6	-8	17*	-1	2
C=CCN1C(=O)[C@H](CC(=O)N2CCN(C(=O)C3CC3)CC2)[C@@]2(C(=O)OCC)CCCC=C12	nt	-3	4	2	nt	nt
SMILES	HTRA1 inhibitor	PRMT1 FP inh	mABHD4 FP	SIAE inh	TCR-CD3 inh	SIAE confirm
C(#CC1=CCCCC1)CNCC1CC1	nt	-1	5	-2	nt	nt
O=C(Cn1c(=S)[nH]c2ncccc2c1=O)NCCc1ccccc1	nt	-2	-1	36*	-8	-3
Nc1[nH]n(-c2ccccc2)c(=O)c1N=Nc1ccccc1[N+](=O)[O-]	19	-3	13	3	6	nt
CCN(CC)c1ccc(NC(=S)NC(=O)c2cccs2)cc1	6	1	11	17*	-6	-1
Nc1ccccc1NC1=CC(=O)CC(c2ccco2)C1 (stereo not given)	8	3	23	19*	-2	3
O=C(Nc1ccccc1F)O[C@@H]1CC[C@@]23CCCN2C(=O)CCC[C@H]3C1	nt	0	0	6	nt	nt
